Calls of active or inactive are those of the source. No cut-off for these calls is given here.
Key:
A549 [1] = assay: Downregulation of PD-L1 expression in human A549 cells by flow cytometry analysis; format: functional, cell-based
How it was run: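 A549 cells treated with compound. Surface "don't eat-me" and "eat-me" markers measured by flow cytometry.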

Mus musculus [2] = assay: In vivo inhibition of KRAS activation in male C57BL/6 mouse allografted with mouse Lewis lung carcinoma cell line assessed as decrease in RAS level at 10 mg/kg, po; format: functional, organism-based
A549 [3] = assay: Inhibition of PLD1 L425A mutant (unknown origin) overexpressed in human A549 cells; format: cell-based
How it was run: (§1)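 A549 cells transfected with wild-type PLD1, PLD1 mutants (L425A, F614A, F789A) or PLD2, then compound-treated. PLD activity measured as [3H]phosphatidylbutanol formed in the presence of 1-butanol after [3H]myristic acid labeling, expressed as % of total lipid cpm. At least three independent experiments.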

[4] = target: T1, Phospholipase D1 (Homo sapiens) (UniProt Q13393); assay: Inhibition of PLD1 (unknown origin) overexpressed in human A549 cells; format: cell-based; how it was run: as §1
T1 sequence (whole entry): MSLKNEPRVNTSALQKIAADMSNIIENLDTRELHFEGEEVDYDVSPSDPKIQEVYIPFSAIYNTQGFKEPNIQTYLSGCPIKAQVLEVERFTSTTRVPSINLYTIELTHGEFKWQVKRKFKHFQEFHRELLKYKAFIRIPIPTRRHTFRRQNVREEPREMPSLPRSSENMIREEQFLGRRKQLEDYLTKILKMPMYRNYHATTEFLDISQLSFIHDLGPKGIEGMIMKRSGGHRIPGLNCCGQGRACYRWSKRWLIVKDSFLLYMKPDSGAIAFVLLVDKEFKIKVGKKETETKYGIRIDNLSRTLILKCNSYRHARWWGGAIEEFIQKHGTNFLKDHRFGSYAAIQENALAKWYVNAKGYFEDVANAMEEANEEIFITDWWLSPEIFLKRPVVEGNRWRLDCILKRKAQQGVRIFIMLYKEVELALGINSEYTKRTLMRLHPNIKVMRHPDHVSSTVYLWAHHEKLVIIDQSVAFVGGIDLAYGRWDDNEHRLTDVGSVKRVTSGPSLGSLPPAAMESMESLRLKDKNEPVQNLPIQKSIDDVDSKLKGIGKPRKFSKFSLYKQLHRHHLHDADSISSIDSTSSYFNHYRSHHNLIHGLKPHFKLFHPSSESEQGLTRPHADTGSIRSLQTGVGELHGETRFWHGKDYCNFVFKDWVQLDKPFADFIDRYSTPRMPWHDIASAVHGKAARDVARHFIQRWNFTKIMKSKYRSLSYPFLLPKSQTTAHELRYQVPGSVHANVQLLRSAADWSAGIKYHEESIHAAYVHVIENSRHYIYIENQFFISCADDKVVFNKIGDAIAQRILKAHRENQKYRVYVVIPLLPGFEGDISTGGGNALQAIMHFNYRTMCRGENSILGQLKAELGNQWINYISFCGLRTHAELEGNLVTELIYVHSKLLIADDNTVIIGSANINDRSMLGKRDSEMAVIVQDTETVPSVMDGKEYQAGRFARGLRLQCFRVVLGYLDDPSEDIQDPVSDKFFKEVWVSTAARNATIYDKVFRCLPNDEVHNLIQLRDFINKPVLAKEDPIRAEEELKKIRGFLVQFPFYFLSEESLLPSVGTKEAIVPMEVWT

NCI-H460 = assay: Cytotoxicity against human NCI-H460 cells assessed as inhibition of cell growth incubated for 48 hrs by WST-1 assay; format: functional, cell-based; conditions: NCI-H460, 48 h
How it was run: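 WST-1 viability assay. Cells seeded at 5 × 10^3 per well and incubated 24 h at 37 °C, then exposed to drug for 48 h. Absorbance read at 450 nm, in triplicate. IC50 taken as the concentration giving 50% growth inhibition versus control.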

[5] = Metabolic stability in human liver microsomes assessed as parent compound remaining at 1 uM preincubated for 5 mins followed by NADPH regenerating system addition and measured after 30 mins by LC-MS/MS analysis; format: ADME, Microsome; conditions: time 35 min, read-out: Stability
How it was run: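 Human liver microsomes 0.5 mg/mL in 0.1 M phosphate buffer pH 7.4, compound 1 μM, preincubated 5 min at 37 °C; NADPH regenerating system added, 30 min at 37 °C; quenched with acetonitrile containing chlorpropamide internal standard, centrifuged; parent remaining by LC-MS/MS, MRM mode, C18 column with formic acid/acetonitrile gradient.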

Mus musculus [6] = assay: In vivo inhibition of KRAS activation in male C57BL/6 mouse allografted with mouse Lewis lung carcinoma cell line assessed as decrease in ERK phosphorylation at 10 mg/kg, po; format: functional, organism-based
[7] = tested on: Lewis lung carcinoma cell line; assay: Antitumor activity against mouse Lewis lung carcinoma cell line allografted in […] male C57BL/6 mouse model assessed as suppression of tumor formation at 10 mg/kg, po measured every other day for 3 weeks; format: functional, organism-based

Q: For `O=C(CCc1c[nH]c2ccccc12)Nc1cc(C(F)(F)F)cc(C(F)(F)F)c1`, which Activity (A549 [1]) is on record?
A: Active

Q: And the inhibition (Mus musculus [2])?
A: Active

Q: And the inhibition (A549 [3])?
A: Active

Q: And the inhibition [4]?
A: Active

Q: What about the IC50 (NCI-H460) of the same molecule?
A: 24.9 µM

Q: What about the remaining at 0.5 h, 1 µM [5] of the same molecule?
A: 57.3%

Q: And the inhibition (Mus musculus [6])?
A: Active

Q: And the Activity [7]?
A: Active

Reference: ChEMBL document CHEMBL6134796, “Development and Evaluation of Indole-Based Phospholipase D Inhibitors for Lung Cancer Immunotherapy” (J Med Chem, 2025)
